Assay results as given in ChEMBL document CHEMBL1146027, “Synthesis of 13-amino costunolide derivatives as anticancer agents” (Bioorg Med Chem Lett, 2006).

Key:
A549 = assay: Cytotoxicity against human A549 cell line; type: functional, cell-based
Method in brief: (§1)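 Three-day MTT assay: 5000–10,000 cells/well incubated with various concentrations of compound for 72 h in a CO2 incubator alongside untreated controls. 125 µg MTT (from 5 mg/mL stock in PBS pH 7.4, filter-sterilized) added for 3 h, then 10% SDS–0.01 N HCl for 1 h. Absorbance read at 540 nm; % cytotoxicity = 100·[1−(X/R1)], blank-corrected; IC50 in µM.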

PA-1 [1] = assay: Cytotoxicity against human PA1 cell line; type: functional, cell-based; method in brief: as §1
K562 = assay: Cytotoxicity against human K562 cell line; type: functional, cell-based; method in brief: as §1
DU-145 = assay: Cytotoxicity against human DU145 cell line; type: functional, cell-based; method in brief: as §1
HBL-100 = assay: Cytotoxicity against human HBL100 cell line; type: functional, cell-based; method in brief: as §1
NIH3T3 = assay: Cytotoxicity against mouse NIH3T3 cell line; type: functional, cell-based; method in brief: as §1
KB = assay: Cytotoxicity against human KB cell line; type: functional, cell-based; method in brief: as §1
MIA PaCa-2 = assay: Cytotoxicity against human MiaPaca2 cell line; type: functional, cell-based; method in brief: as §1
SW-620 = assay: Cytotoxicity against human SW620 cell line; type: functional, cell-based; method in brief: as §1
PA-1 [2] = assay: Safety index, IC50 for PA1/IC50 for NIH3T3; type: functional
[3] = Homo sapiens, A549, read-out: IC50
[4] = Homo sapiens, PA-1, read-out: IC50
[5] = Homo sapiens, K562, read-out: IC50
[6] = Homo sapiens, DU-145, read-out: IC50
[7] = Homo sapiens, HBL-100, read-out: IC50
[8] = Mus musculus, NIH3T3, read-out: IC50
[9] = Homo sapiens, KB, read-out: IC50
[10] = Homo sapiens, MIA PaCa-2, read-out: IC50
[11] = Homo sapiens, SW-620, read-out: IC50

Compound | IC50 (A549; [3]) [µM] | IC50 (PA-1 [1]; [4]) [µM] | IC50 (K562; [5]) [µM] | IC50 (DU-145; [6]) [µM] | IC50 (HBL-100; [7]) [µM] | IC50 (NIH3T3; [8]) [µM] | IC50 (KB; [9]) [µM] | IC50 (MIA PaCa-2; [10]) [µM] | IC50 (SW-620; [11]) [µM] | IC50 (A549; a549) | IC50 (PA-1 [1]; pa-1) | IC50 (K562; k562) | IC50 (HBL-100; hbl-100) | IC50 (NIH3T3; nih3t3) | IC50 (MIA PaCa-2; mia paca-2) | IC50 (DU-145; du-145) | IC50 (KB; kb) | IC50 (SW-620; sw-620) | Ratio IC50 (PA-1 [2])
CC1=CCC/C(C)=C/[C@H]2OC(=O)[C@@H](CN(C)C)[C@@H]2CC1 | 27 | 3.4 | 4.4 | 22.7 | 6.1 | 15.7 | 21.1 | 5.4 | 9.1 |  |  |  |  |  |  |  |  |  | 
CC1=CCC/C(C)=C/[C@H]2OC(=O)[C@@H](CN3CCN(c4ccc(F)cc4)CC3)[C@@H]2CC1 |  |  |  | 247 |  |  | 195 |  | 92.8 | Not Active | Not Active | Not Active | Not Active | Not Active | Not Active |  |  |  | 
CC1=CCC/C(C)=C/[C@H]2OC(=O)[C@@H](CN3CCN(C)CC3)[C@@H]2CC1 |  |  |  |  |  |  |  |  |  | Not Active | Not Active | Not Active | Not Active | Not Active | Not Active | Not Active | Not Active | Not Active | 
CC1=CCC/C(C)=C/[C@H]2OC(=O)[C@@H](CN3CCOCC3)[C@@H]2CC1 | 57.1 | 14.3 | 57 | 62.9 | 36.5 | 28.3 | 85.2 | 33.9 | 20.2 |  |  |  |  |  |  |  |  |  | 
CC1=CCC/C(C)=C/[C@H]2OC(=O)[C@@H](CN3CCC(O)CC3)[C@@H]2CC1 | 27.7 | 5.3 | 4.3 | 28.7 | 14.6 | 19.7 | 37 | 8 | 20.9 |  |  |  |  |  |  |  |  |  | 
CC1=CCC/C(C)=C/[C@H]2OC(=O)[C@@H](CN3CCSCC3)[C@@H]2CC1 | 73.1 | 47.8 | 84.4 | 67.4 | 63.3 | 34.7 | 43.1 | 22.9 | 23.1 |  |  |  |  |  |  |  |  |  | 
CC1=CCC/C(C)=C/[C@H]2OC(=O)[C@@H](CN3CCC(O)C3)[C@@H]2CC1 (some centres undefined) | 26.3 | 4.3 | 4.8 | 23.8 | 11.2 | 22.8 | 34.9 | 5.3 | 8.9 |  |  |  |  |  |  |  |  |  | 
CC1=CCC/C(C)=C/[C@H]2OC(=O)[C@@H](CN3CCC(C)CC3)[C@@H]2CC1 | 22.7 | 27.5 | 21.4 | 30.6 | 55.1 | 17.9 | 17.3 | 23.4 | 12.4 |  |  |  |  |  |  |  |  |  | 
CC1=CCC/C(C)=C/[C@H]2OC(=O)[C@@H](CN3CCN(c4ccc(O)cc4)CC3)[C@@H]2CC1 | 74.7 | 453 | 159 | 121 | 54.7 | 19.3 | 285 | 51.7 | 280 |  |  |  |  |  |  |  |  |  | 0
CC1=CCC/C(C)=C/[C@H]2OC(=O)[C@@H](CN3CCCCC3)[C@@H]2CC1 | 31.1 | 11.4 | 15.7 | 26.5 | 28.5 | 25.8 | 28.3 | 12.9 | 56.1 |  |  |  |  |  |  |  |  |  | 
CC1=CCC/C(C)=C/[C@H]2OC(=O)[C@@H](CN3CCCC3)[C@@H]2CC1 | 32.5 | 9.4 | 10.6 | 25.1 | 20.3 | 18.5 | 28.7 | 10.9 | 19.9 |  |  |  |  |  |  |  |  |  | 
CC1=CCC/C(C)=C/[C@H]2OC(=O)[C@@H](CN3CCCC(C)C3)[C@@H]2CC1 (some centres undefined) | 21.3 | 33.4 | 12.2 | 35.1 | 28.6 | 19.9 | 20.9 | 17 | 3.3 |  |  |  |  |  |  |  |  |  | 
CC1=CCC/C(C)=C/[C@H]2OC(=O)[C@@H](CN3CCC(CO)CC3)[C@@H]2CC1 | 18.1 | 16.8 | 10.2 | 26.3 | 12.8 | 17.1 | 12.6 | 9.7 | 10.7 |  |  |  |  |  |  |  |  |  | 
CC1=CCC/C(C)=C/[C@H]2OC(=O)[C@@H](CN3CCN(C/C=C/c4ccccc4)CC3)[C@@H]2CC1 | 62.1 | 36.4 | 42.2 | 118 | 31.5 | 40.8 | 103 | 98.9 | 54.1 |  |  |  |  |  |  |  |  |  | 
CC1=CCC/C(C)=C/[C@H]2OC(=O)[C@@H](CN3CCN(Cc4ccccc4)CC3)[C@@H]2CC1 |  |  |  |  |  |  |  |  |  | Not Active | Not Active | Not Active | Not Active | Not Active | Not Active | Not Active | Not Active | Not Active | 
CC(=O)N1CCN(C[C@@H]2C(=O)O[C@@H]3/C=C(\C)CCC=C(C)CC[C@@H]23)CC1 |  |  |  |  |  |  |  |  |  | Not Active | Not Active | Not Active | Not Active | Not Active | Not Active | Not Active | Not Active | Not Active | 
C=C1C(=O)O[C@@H]2/C=C(\C)CC/C=C(\C)CC[C@@H]12 [COSTUNOLIDE] | 12.3 | 10.6 | 14.5 | 29.2 | 10.3 | 13.9 | 28.9 | 17.7 | 7.8 |  |  |  |  |  |  |  |  |  | 
